Sampled rows, rich in hits. Any-hit rate of the full collection: about 2.6%.
OX1R antag-1: antagonists of human orexin 1 receptor | O43613 | CHO/OX1R cells, Fluo-8 calcium fluorescence, orexin A | inhibition, % at 5 µM | 0.43% of 330,000 active;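 active = inhibition above its plate's threshold, mean inhibition of all tested compounds on the plate plus 3 SD, cut at about 37% in these data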
OXTR agonist: activates the human oxytocin receptor; activation, % at 3 µM; 0.32% of 320,000 active; P30559; CHO-OTR cells, Fluo-8 calcium fluorescence; normalized: DMSO 0%, oxytocin 100%;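 active = activation above the mean of all tested compounds plus 3 SD, cutoff set per screening run, cut at about 20% in these data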;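 also: peak over basal fluorescence ratio from a 100 s FLIPR kinetic read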
OXTR potentiate: potentiates the human oxytocin receptor response; P30559; CHO-OTR cells, Fluo-8 calcium fluorescence, potentiator mode; 0% = oxytocin EC15, 100% = EC100; activation, % at 3 µM; 0.061% of 320,000 active;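 active = activation above that plate's cutoff, the mean activation of tested compounds plus 3 SD, cut at about 6.6% in these data, passing the limit was not always enough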
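Replication – single well per compound, singlicate · Assay system – CHO cell line stably expressing human OTR · Timing – 6 min pre-incubation, 100 s read · Measure – normalized max/min fluorescence ratio, % activation · Doses – 3.0 µM, one dose · Detection – Fluo-8 calcium dye fluorescence · Probe or stimulus – oxytocin near EC15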
V1aR counter: activates human V1a receptor in oxytocin agonist counter-screen | P37288 | CHO-V1R cells, Fluo-8 calcium fluorescence, agonist mode; 0% DMSO, 100% 3 nM vasopressin | activation, % at 3 µM | 0.25% of 320,000 active | AID 2797;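 active = activation above the mean activation of all tested compounds plus 3 SD, per screening run, cut at about 20% in these data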;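 also: signal is peak over basal fluorescence ratio across a 100 second FLIPR read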
Target sequence (P37288 whole entry, looked up): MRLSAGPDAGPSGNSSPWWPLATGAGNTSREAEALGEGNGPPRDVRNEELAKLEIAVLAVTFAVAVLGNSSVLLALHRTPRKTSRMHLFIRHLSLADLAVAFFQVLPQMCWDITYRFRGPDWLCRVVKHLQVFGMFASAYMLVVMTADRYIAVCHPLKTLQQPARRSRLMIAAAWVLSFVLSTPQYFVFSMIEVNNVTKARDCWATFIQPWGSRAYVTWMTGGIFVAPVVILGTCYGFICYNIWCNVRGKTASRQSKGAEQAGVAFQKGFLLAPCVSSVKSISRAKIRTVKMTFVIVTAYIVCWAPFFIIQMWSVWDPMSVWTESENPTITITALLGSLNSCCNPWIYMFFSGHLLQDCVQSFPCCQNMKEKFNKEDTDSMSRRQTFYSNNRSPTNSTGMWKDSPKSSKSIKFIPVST
OX1R antag-2: OX1R (human) antagonism; OX1R-expressing cells, FRET antagonist read-out; AID 485270; O43613; 1.8% of 330,000 active; inhibition, % at 6.6 µM; in the data active = inhibition mostly above about 38%, no sharp cut-off; inactive = mostly below about 40%
CHO parental Ca: signal in parental CHO cells, OX1R antagonist counter-screen | AID 463079 | inhibition, % at 5.6 µM | 0.63% of 330,000 active | parental CHO-K1, ATP-induced calcium, Fluo-8 fluorescence;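 active = inhibition above that plate's mean sample inhibition plus 3 SD, cut at about 26% in these data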
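Test system: untransfected parental CHO cell line; also added: ATP stimulus; dosing: 5.6 µM, single dose; signal: calcium-sensitive Fluo-8 fluorescence; measure: percent inhibition of ATP-evoked calcium rise, normalized to controls; benchmarks: low control ATP plus DMSO, high control DMSO only; replication: one well per compound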
Each line names hits and unclear results; the compound was inactive in the other large screens.

C[C@@]12C(=O)N(CC3CCCO3)CC(=O)N1[C@H]1c3cc(Cl)ccc3OC[C@@H]1[C@@H]2c1ccccc1 (some centres undefined)	none
Cc1cc(NC(=O)c2oc3ccccc3c2C)ccc1-n1cnnn1	OX1R antag-2 39
CCC1(c2ccc(F)cc2)NC(=O)N(CC(=O)NC2CCCCCC2)C1=O (centres undefined)	none
COc1ccc(OC)c(NS(=O)(=O)c2ccc(Br)s2)c1	CHO parental Ca 38.3
CC(C)(C)OC(=O)[C@H](Cc1ccccc1)NC(=O)c1nc[nH]c1C(=O)NCCCCCN	none
Nc1nc(Cl)cc(N2CCC(c3cc(-c4ccc(Cl)cc4Cl)n[nH]3)CC2)n1	CHO parental Ca 32
Cc1ccc2c(c1)N(C(=O)CCC(=O)N1CCN(c3cccc(C)c3C)CC1)CCO2	OX1R antag-2 39.7
O=C(N/N=C/c1cccc(O)c1)c1cc(-c2ccccc2)nc2ccccc12	none
O=C(NCCc1nccs1)C1CCC(=O)N(Cc2cccc(C(F)(F)F)c2)C1 (centres undefined)	none
CC1CCN(C(C(=O)Nc2ccc(C(C)C)cc2)c2ccc3c(c2)OCO3)CC1 (centres undefined)	CHO parental Ca 31.1
CCN(CC)c1ccc(/C=C(/C#N)c2nc3ccc(C)cc3[nH]2)c(OC(C)C)c1	OX1R antag-1 115.5, OXTR agonist 69.0, V1aR counter 49.8, CHO parental Ca 68.3
CCCCNC(=S)N(CCO)Cc1cc2cc3c(cc2[nH]c1=O)OCCO3	none
CCc1nnc(N/N=C/c2ccc(N3CCC(C)CC3)c([N+](=O)[O-])c2)n1N	OX1R antag-2 60
O=C(C[n+]1ccc(-c2nnc3n2CCCCC3)cc1)c1ccc(Cl)cc1	none
Nc1nc(-c2ccc(F)cc2)cc(C(F)(F)F)n1	none
CCOC(=O)c1nn(-c2ccc(Cl)cc2)c(=O)c(C#N)c1C	OX1R antag-2 50
COc1ccc(-c2cnc3c(-c4ccc(F)cc4)cnn3c2N)cc1	none
Cc1cc(C(=O)COc2ccccc2C(N)=O)c(C)n1CC1CCCO1 (centres undefined)	CHO parental Ca 33.9
COc1ccccc1NC(=O)C1CCCCN1S(=O)(=O)c1ccc(F)cc1 (centres undefined)	OX1R antag-2 57
Cc1c(C(=O)Nc2ccccn2)oc2c(Cl)cccc12	OX1R antag-2 34
O=C(COC(=O)c1ccccc1Nc1ccccc1)c1ccccc1	OX1R antag-1 43
Cc1ccc(-c2noc(CN(C(=O)C(c3ccccc3)c3ccccc3)C(C)C)n2)cc1	CHO parental Ca 52
COc1ccc(C(=O)NNC(=S)NC(=O)C(C)(C)C)cc1	OX1R antag-1 62, OXTR agonist 78, V1aR counter 81, CHO parental Ca 58
CN(c1ccc(OCC(=O)OCC(=O)Nc2ccc(F)cc2)cc1)S(=O)(=O)c1ccc(Cl)cc1	none
Cc1n[nH]c(=S)n1/N=C/c1ccc(-c2ccccc2[N+](=O)[O-])o1	OX1R antag-2 68
O=C(OCCOCCN=C1NS(=O)(=O)c2ccccc21)c1ccccc1Br	none
CC(=O)Nc1ccc(S(=O)(=O)N(C)CC(=O)Nc2ccc(Br)cc2F)cc1	CHO parental Ca 67.5
O=c1oc2ccccc2c(Nc2ccccc2)c1CN1CCCCC1	none
COc1ccc(C(=O)/C(=C\c2ccco2)N2C=CC=CC2=C(C#N)C#N)cc1	OX1R antag-2 66.2
C=CCCC(=O)N1CCC(n2nccc2NC(=O)c2ccccc2C)CC1	none
CC(C)C(NS(=O)(=O)c1cccc2nsnc12)C(=O)NCc1ccco1 (centres undefined)	none
CCCCCCSc1ccc(-c2nc3ccc(C)cn3c2NCc2ccccc2)cc1OC	none
CSc1cccc(NC(=O)/C=C/c2ccc(Cl)cc2)c1	OX1R antag-2 92
